Published values of several laboratories.
Protocols differ between the studies behind these lines.
Target: Casein kinase I isoform alpha (CSNK1A1, Homo sapiens, UniProt P48729)

For `COc1cccc2c(NCc3ccccc3)nc(-n3c(N)nc4ccccc43)nc12`, the inhibition was 4.9% (target engagement in cells; inhibitor; chemoproteomics; 20 mM).
For `CC(C)(O)[C@H]1CC[C@H](Nc2ccc3ncc(-c4cccc(C(F)(F)F)c4)n3n2)CC1`, the remaining activity was 91.4% (enzyme activity; inhibitor; 1 µM).
`O=C(O)[C@@H]1[C@@H](Cn2nnc3ccccc3c2=O)CC[C@H]1C(=O)c1ccc(OCCC2CCOCC2)cc1` gave a remaining binding of 97% (cell-free assay; competition with immobilised ligand; 1 µM).
`Cc1cc(Nc2cc(N3CCN(C)CC3)nc(Sc3ccc(NC(=O)C4CC4)cc3)n2)[nH]n1` has an activity vs control of 96.7% (enzyme activity; inhibitor; 0.5 µM).
`O=C(Nc1cnn(-c2csc(C(=O)NC3COC3)c2)c1)Nc1c(F)cccc1Cl` gave a remaining activity of 76.6% (enzyme activity; inhibitor; 5 µM).
For `CN(C)C1CCN(CC#Cc2nn(C3CCCC3)c3nc(NCc4ccccc4)ncc23)C1` (stereo not shown), the inhibition was 2% (enzyme activity; inhibitor; FRET; 0.1 µM).
For `CCN1CCN(Cc2ccc(NC(=O)c3ccc(C)c(/C=C/c4cnc5[nH]ccc5c4OC)c3)cc2C(F)(F)F)CC1`, the inhibition was -59.4% (target engagement in cells; inhibitor; chemoproteomics; A-375; 50 nM).
`CO[C@H]1CC[C@H](CNc2ccc(S(=O)(=O)NC(=O)c3ccc(N4CCN(CC5=C(c6ccc(Cl)cc6)CC(C)(C)CC5)CC4)cc3Oc3cnc4[nH]ccc4c3)cc2[N+](=O)[O-])CC1` has a remaining binding of 85% (cell-free assay; competition with immobilised ligand; 1 µM).
`O=C1NC(=O)c2cc(Nc3ccc(F)cc3)c(Nc3ccc(F)cc3)cc21` has a remaining signal of 88% (cell-free assay; inhibitor; 0.5 µM).
The remaining binding of `COc1cc(-c2cn(C3CCc4c(F)cccc4N(CC(F)(F)F)C3=O)nn2)ccc1-n1cnc(C)c1` (stereo not shown) is reported as 100% (cell-free assay; competition with immobilised ligand; 1 µM).
`CCN1CCN(Cc2ccc(NC(=O)c3ccc(C)c(Oc4ccnc5[nH]ccc45)c3)cc2C(F)(F)F)CC1` has an inhibition of -28% (target engagement in cells; inhibitor; chemoproteomics; A-375; 50 nM).
The remaining binding of `CCc1ccccc1C(=O)Nc1n[nH]c2c(C)c(F)c(C3C(C#N)=C(C)N(C)C(C)=C3C#N)cc12` is reported as 96% (cell-free assay; competition with immobilised ligand; 1 µM).
For `Nc1ncnc2occ(-c3ccc(NC(=O)Nc4cc(C(F)(F)F)ccc4F)cc3)c12`, the remaining activity was 3.7% (enzyme activity; inhibitor; 20 µM).
For `COc1cc2c(Nc3ccc(Br)cc3F)ncnc2cc1OCC1CCN(C)CC1`, the remaining signal was 102% (cell-free assay; 0.5 µM).
With `COc1cc2ncnc(Nc3ccc(Oc4ccccc4)cc3C)c2cc1OC` the inhibition was 3% (enzyme activity; inhibitor; 1 µM).
For `CCCCNc1ncc2c(-c3ccc(F)cc3)nn(C[C@H]3CC[C@H](N)CC3)c2n1`, the inhibition was 79.3% (target engagement in cells; inhibitor; chemoproteomics; 20 mM).
With `O=C(Nc1cnn(-c2csc(C(=O)NC3COC3)c2)c1)Nc1ccccc1Cl` the remaining activity was 98.5% (enzyme activity; inhibitor; 5 µM).
For `COc1cc2ncnc(Nc3ccc(F)c(Cl)c3)c2cc1OCCCN1CCOCC1`, the remaining signal was 98.6% (cell-free assay; 0.5 µM).
`CCCS(=O)(=O)Nc1ccc(F)c(C(=O)c2c[nH]c3ncc(-c4ccc(Cl)cc4)cc23)c1F` has an inhibition of less than 10% (enzyme activity; inhibitor; 1 µM).
`CCC(=O)N[C@@H]1CC[C@H](C(=O)N(C)c2ccc(-c3nc4ccccc4o3)cc2)C1` gave a remaining binding of 100% (cell-free assay; competition with immobilised ligand; 1 µM).
`Cc1ccc(C(=O)Nc2ccc(CN3CCN(C)CC3)c(C(F)(F)F)c2)cc1C#Cc1cnc2cccnn12` has a remaining activity of 86% (enzyme activity; inhibitor; 23.5 nM).
`CN(C)C(=O)Cn1cc(-c2nc([C@@](C)(c3ccc(-c4cnc(N)nc4)cc3)C3CC3)no2)cn1` gave a remaining binding of 100% (cell-free assay; competition with immobilised ligand; 1 µM).
The remaining activity of `CC(C)(C)c1nc2c(s1)c1nc(N)ncc1c1ccc(NS(=O)(=O)c3c(F)cccc3F)c(F)c12` is reported as 86% (enzyme activity; inhibitor; radiometric; 1 µM).
`Cc1ccc(NC(=O)c2ccc(CN3CCN(C)CC3)cc2)cc1Nc1nccc(-c2cccnc2)n1` gave an activity vs control of 102% (enzyme activity; inhibitor; 0.5 µM).
For `CN(c1ccnc(CNc2nc(Nc3ccc4c(c3)CC(=O)N4)ncc2C(F)(F)F)n1)S(C)(=O)=O`, the remaining binding was 81% (cell-free assay; competition with immobilised ligand; 1 µM).
